# Screening data: PubChem, The Scripps Research Institute Molecular Screening Center
# Hits are enriched below; roughly 3.9% of the tested compounds scored in any of these assays.
# TAAR1 agonist: human TAAR1 agonists, primary screen, Fluo-8 calcium fluorescence, CHO RD-HGA16 cells; Trace amine-associated receptor 1 (Homo sapiens), Q96RJ0; vehicle wells 0%, saturating PEA agonist 100%; activation, % at 3 µM; 360,000 compounds, 0.99% hits; AID 624467, 2012;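 active = activation above the mean activation of all test compounds in the run plus 3 SD, cut at about 38% in these data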
# Target sequence (Q96RJ0 whole entry, looked up): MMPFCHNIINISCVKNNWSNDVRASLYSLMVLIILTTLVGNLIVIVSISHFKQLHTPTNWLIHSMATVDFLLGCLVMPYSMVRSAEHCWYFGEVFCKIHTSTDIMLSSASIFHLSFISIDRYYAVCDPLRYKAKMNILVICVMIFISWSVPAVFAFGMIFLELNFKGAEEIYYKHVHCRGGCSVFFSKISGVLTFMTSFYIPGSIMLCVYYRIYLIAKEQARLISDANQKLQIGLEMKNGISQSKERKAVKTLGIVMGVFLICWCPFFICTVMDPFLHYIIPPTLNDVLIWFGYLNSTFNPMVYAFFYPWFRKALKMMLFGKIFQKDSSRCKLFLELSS
#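 Assay system: CHO-derived RD-HGA16 cells with stable Gα16 and human TAAR1; timing: 17-24 h seeding, 75 min 37 °C dye, 30 min RT; read-out: % activation from peak over basal fluorescence ratio, DMSO-to-PEA scaled; measured by: kinetic Fluo-8 calcium fluorescence; benchmarks: low control DMSO, high control PEA (EC100); doses: 3 µM single concentration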
# CHRM1 agonist: human M1 muscarinic receptor agonists, primary screen, Fluo-8 calcium fluorescence, CHO-K1 cells, HTS | Muscarinic acetylcholine receptor M1 (Homo sapiens), P11229 | CHO-K1 hM1, agonist mode; 0% DMSO, 100% acetylcholine EC100 | activation, % at 3 µM | 360,000 compounds, 0.33% hits | AID 588814, 2011;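 active = activation above the run's mean compound activation plus 3 SD, cut at about 16% in these data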;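 also: peak over basal fluorescence ratio within a 140 s kinetic read after compound addition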
# CHRM1 PAM: human M1 muscarinic receptor positive allosteric modulators, primary screen, CHO-K1 cells, Fluo-8 calcium fluorescence, 1536-well; Muscarinic acetylcholine receptor M1 (Homo sapiens), P11229; CHO-K1 hM1, ACh EC20; 0% = ACh EC20, 100% = maximal ACh; activation, % at 3 µM; 360,000 compounds, 0.088% hits; in the data active = activation above about 19%, passing the limit was not always enough
# M1 antag: human M1 muscarinic receptor antagonists, primary screen, CHO-K1 cells, Fluo-8 calcium fluorescence, 1536-well; Muscarinic acetylcholine receptor M1 (Homo sapiens), P11229; CHO-K1 hM1, ACh EC80 antagonist; inhibition, % at 3 µM; 360,000 compounds, 1.3% hits; AID 588852, 2011;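 active = percent inhibition above its own plate's cutoff, namely the mean of that plate's compound wells plus 3 SD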;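 also: peak over basal fluorescence ratio during 140 s after agonist addition; 0% = ACh EC80 plus DMSO and 100% = DMSO alone without agonist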
# m5-HT2A agonist: mouse Htr2a agonists via beta-arrestin recruitment, primary screen, cell-based, luminescence; CHO-K1 mHTR2A beta-arrestin complementation; percent of 30 µM serotonin response; 5-hydroxytryptamine receptor 2A (Mus musculus), P35363; activation, % at 7.6 µM; 360,000 compounds, 0.66% hits;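 active = activation above a run cutoff, the mean activation of all tested compounds plus 3 SD, cut at about 14% in these data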;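 also: 0% = plate median of compound wells and 100% = 30 µM serotonin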
# TAAR1 antag: human TAAR1 antagonists, primary screen, Fluo-8 calcium fluorescence, CHO RD-HGA16 cells; AID 624466, 2012; antagonist; inhibition, % at 3 µM; 360,000 compounds, 1.5% hits;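 active = inhibition above a per-plate cutoff, the mean inhibition of test compounds on that plate plus 3 SD, cut at about 49% in these data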;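 also: 0% = DMSO plus EC80 beta-PEA response and 100% = DMSO alone without agonist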
#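 Test system – hTAAR1-expressing CHO RD-HGA16 cells, Gα16-coupled · Reagent – β-PEA at EC80 concentration, post-compound challenge · Compound dosing – 3 µM, single point · Timing – 140 s kinetic read after compound, 140 s after agonist · Detection – Fluo-8 intracellular calcium dye fluorescence, real-time kinetic reads · Control set – DMSO and EC80 PEA controls · Repeats – n of 1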
# * = called active by the depositor; x = no result shown.
SMILES,TAAR1 agonist,CHRM1 agonist,CHRM1 PAM,M1 antag,m5-HT2A agonist,TAAR1 antag
Cc1[nH]nc(C(=O)NN=Cc2ccccc2Cl)c1N=NN(C)C,0.4,-2.4,-8.0,12.1,11.5,-11.2
O=C(Nc1ccccc1)Nc1ccc(Br)cc1F,4.3,-1.6,-18.6,45.6*,-3.5,15.6
c1ccc(COc2ccc(OCCCCN3CCCC3)cc2)cc1,5.6,-3.7,-20.6,35.4*,-5.9,-10.8
Cc1ccc(S(=O)(=O)N2CC3(O)CN(C(=O)OC(C)C)N(C(=O)OC(C)C)CC3(OC(=O)NC3CCCC3)C2)cc1 (stereo unspecified),5.8,-1.0,1.4,-4.1,7.3,49.4*
CN(/N=C/c1cc([N+](=O)[O-])ccc1O)c1ccccc1,7.3,-4.1,8.9,-8.6,-2.1,17.3
O=C(NCc1ccco1)C1CCN(c2ccc(S(=O)(=O)N3CCOCC3)cc2[N+](=O)[O-])CC1,1.8,-1.8,-0.2,9.4,-3.4,16.5
CCN1CCN(CCCN(Cc2ccco2)C(=S)Nc2cccc(Cl)c2C)CC1,2.8,-8.2,-11.3,18.0,-8.7,-20.1
CCOc1ccc(C(=O)Nc2cccc(C(C)=O)c2)cc1[N+](=O)[O-],8.1,-7.5,2.5,-1.4,0.5,0.2
CN(C)C1CN(Cc2cn(Cc3cccc(C(F)(F)F)c3)nn2)S(=O)(=O)C1 (stereo unspecified),1.3,x,x,x,-1.9,-9.0
CCN(CC)c1ccc2c(c1)OC(N)=C(C#N)C2c1cccnc1 (stereo unspecified),63.6*,22.3*,-10.6,-4.0,6.0,-6.6
C[C@@H]1CN([C@H](C)CO)C(=O)c2cc(C#CC3CCCCC3)cnc2O[C@H]1CN(C)Cc1cccnc1,0.0,-11.4,-28.0,33.8*,-0.8,2.8
O=C(COC(=O)c1cc(NS(=O)(=O)c2cccs2)ccc1O)Nc1ccccc1,9.6,0.5,-0.6,-27.6,-3.8,13.0
O=C1CC(c2ccccc2)CC(O)=C1C=NCCN1CCNCC1 (stereo unspecified),1.6,10.1,-7.4,25.2*,-2.1,-16.2
COc1ccc(NC(=S)N(CCN2CCCCC2)Cc2ccco2)cc1,6.8,-7.7,-4.5,4.0,-1.9,-17.1
COC(=O)CSc1nc(-c2cccs2)ccc1C#N,12.8,-7.9,-17.7,46.9*,2.8,5.7
CN(C)CC/C=C1\c2cc(F)ccc2CSc2ccccc21,6.6,-11.4,-25.9,98.7*,-3.7,8.2
CN(CC(=O)Nc1ccc(Cl)c(C(F)(F)F)c1)C(=O)C1CC(=O)N(CCc2ccccc2)C1 (stereo unspecified),15.3,-1.9,7.4,-2.8,-2.1,50.5*
CCN(CC)S(=O)(=O)c1ccc2c(c1)N(CC(=O)Nc1cccnc1Cl)C(=O)CO2,10.2,-3.8,1.9,0.7,3.1,4.3
COc1cccc(-c2sc3ccc(OC)cc3c2-c2ccc(OCCN(C)C)cc2)c1,37.2,-3.2,7.3,-1.9,-7.0,51.0*
O=C(NCCc1ccccc1)C(=O)NCCC1CCCCN1S(=O)(=O)c1ccccc1 (stereo unspecified),18.9,-3.9,3.6,-3.0,-2.4,1.1
CC(=O)c1cccc(NC(=O)CSc2nc3ccccc3c(=O)n2CCCN2CCOCC2)c1,10.8,-6.2,2.1,-2.7,-7.1,34.1
CCOc1ccc(N(CC(=O)Nc2ccc(C)c(C)c2)S(C)(=O)=O)cc1,-2.3,-3.8,9.8,-18.0,-6.8,3.5
CO/N=C/c1ccc(N2CCN(C(=O)c3ccc(F)cc3)CC2)c([N+](=O)[O-])c1,37.9*,4.9,-8.9,11.8,1.6,38.5
CCCc1nc2c3ccccc3ccn2c1Cc1cccc(F)c1,-0.3,-6.3,-26.3,56.2*,2.6,-12.3
CCCc1ncc(C(O)(c2ccccc2)c2ccccc2)n1C,1.7,-13.1,-32.2,93.9*,-1.0,6.5
SMILES,TAAR1 agonist,CHRM1 agonist,CHRM1 PAM,M1 antag,m5-HT2A agonist,TAAR1 antag
C#CCN(C[C@H]1[C@H](OC(=O)Nc2c(C)noc2C)[C@H](OC(=O)Nc2c(C)noc2C)C[C@@H](C(=O)OC)[C@H]1C(=O)OC)S(=O)(=O)c1ccc(C)cc1,2.5,-7.0,2.9,-8.8,-6.8,-10.1
Cc1ccc2c(c1)S(=O)(=O)N(C)C(c1ccccc1)=C2,-0.7,-5.7,-5.4,0.9,-3.4,53.3*
Cc1cc(C)cc(N(CC(=O)NC2CCCC2)C(=O)CCC(=O)Nc2nc(C)cs2)c1,43.3*,4.8,7.7,-9.8,-1.4,-6.7
CCN1C(=O)S/C(=C/c2c(OCc3ccc(C(=O)O)cc3)ccc3ccccc23)C1=O,0.6,29.1*,15.8,-0.4,1.7,9.2
CCC(=O)N(Cc1cc(=O)[nH]c2ccccc12)c1cccc(C)c1,3.1,-4.7,-21.0,65.3*,-1.4,-20.9
O=C(O)c1ccccc1N=Nc1ccc(O)cc1,1.8,-1.7,-1.2,-21.6,19.4*,-5.7
Cn1c(CCN2CCN(c3ccccn3)CC2)nc2cc(NC(=O)COc3ccc(Cl)cc3)ccc21,13.1,1.4,-24.3,94.6*,-5.0,35.0
CCC(C)NC(=O)CC(NS(=O)(=O)c1ccc(NC(C)=O)cc1)C(C)C (stereo unspecified),0.6,-2.5,-5.8,12.7,-3.6,-14.5
CC1(C(=O)NS(=O)(=O)c2ccccc2OC(F)(F)F)CCN1C(=O)c1ccco1 (stereo unspecified),0.2,-3.5,1.2,-6.7,1.4,-18.5
COC(=O)c1ccc(C(C(=O)NC2CCCCC2)N(Cc2ccccc2)C(=O)Cc2cccs2)cc1 (stereo unspecified),-1.2,-6.3,8.0,-11.7,1.1,-6.9
Clc1ccc(-c2ccc(C=Nc3ccc(N4CCOCC4)cc3)o2)c(Cl)c1,30.3,-9.0,10.3,-6.4,1.8,-24.8
CC(C)CC[n+]1ccccc1/C=C/c1ccc(N(C)C)cc1,19.1,8.8,-13.3,28.6*,0.5,28.6
CCc1ccccc1Nc1nc(N)nc(COC(=O)CCC(=O)c2ccc(F)cc2)n1,x,-2.1,-0.8,-3.0,2.4,x
OC1(c2ccc(Br)cc2)CCN(Cc2cccc(Br)c2)CC1,1.8,4.8,-17.0,35.2*,-7.1,6.8
Cc1nnc(NC(=O)Nc2cccc(Cl)c2)s1,43.4*,4.1,-2.0,-1.7,-17.3,36.0
